Each block holds one compound with its values, some of them ahead of it. The source made the active and inactive calls. No cut-off for these calls is given here.
What was measured:
[1] = Chemical stability assessed as hydrolysis half life in 0.1N HCl at pH 1; type: physicochemical
Method in brief: (§1)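 Solutions of 100 µg/mL (ketorolac tris salt at 90.5 µg/mL) held at 37 °C for 24 h in 0.1 N HCl (pH 1), phosphate buffer pH 7.4 or 8.0, or plasma. Samples taken hourly; plasma samples extracted with acetonitrile (1:2) and centrifuged. Remaining ester measured by HPLC diode array at 313 nm. Pseudo-first-order t1/2 from log plots over time; mean ± SEM.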

[2] = Chemical stability assessed as hydrolysis half life in phosphate buffer at pH 7.4; type: physicochemical; method in brief: as §1
[3] = Chemical stability assessed as hydrolysis half life in phosphate buffer at pH 8.0; type: physicochemical; method in brief: as §1
[4] = Stability in rat plasma assessed as half life; type: ADME, cell-free; method in brief: as §1
Mus musculus [5] = test: Analgesic activity against acetic acid-induced writhing in po dosed Swiss mouse administered 1 hr before acetic acid challenge measured after 5 mins for 20 mins; type: functional, organism-based
Method in brief: (§2)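 Male Swiss mice (20-25 g), fasted overnight, water allowed, six per group. Oral dosing with CMC vehicle given 1 h before ip 0.6% acetic acid or ip magnesium sulfate 120 mg/kg. Abdominal constriction, trunk turning and hind-leg extension counted: for acetic acid over 20 min starting 5 min post-injection, for MgSO4 over 5 min. Mean ± SEM.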

Mus musculus [6] = test: Analgesic activity against magnesium sulfate-induced writhing in po dosed Swiss mouse administered 1 hr before magnesium sulfate challenge measured for 5 mins; type: functional, organism-based; method in brief: as §2
Mus musculus [7] = test: Antiinflammatory activity in Swiss mouse assessed as reduction in carrageenan-induced hind paw edema at 0.1 mg/kg, po administered 1 hr before carrageenan challenge; type: functional, organism-based; set-up: dose 0.1 mg/kg
Method in brief: (§3)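 Male Swiss mice, six per group, dosed orally (CMC vehicle) 1 h before subplantar injection of 50 µL of 1% λ-carrageenan in saline into the right hind paw. Paw volume read by plethysmometer at intervals up to 96 h. Edema taken as volume minus basal volume measured just before injection. Mean ± SEM.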

Mus musculus [8] = test: Antiinflammatory activity in Swiss mouse assessed as reduction in carrageenan-induced hind paw edema at 10 mg/kg, po administered 1 hr before carrageenan challenge measured after 48 hrs; type: functional, organism-based; set-up: dose 10 mg/kg; method in brief: as §3
Mus musculus [9] = test: Gastrointestinal toxicity in fasted Swiss mouse assessed ulcer index at 0.1 mg/kg, po after 4 hrs; type: organism-based; set-up: dose 0.1 mg/kg, route oral; details: in vivo
Method in brief: (§4)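 Male Swiss mice, fasted 16-18 h, n = 6 per group, dosed orally (vehicle 0.5% CMC). Killed 4 h later; stomach opened along greater curvature, rinsed with saline and examined under magnifier. Scoring: irritation 1, lesions 1-3 mm 5, lesions >3 mm 10. Gastric lesion score and ulcer number given as mean ± SEM.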

[10] = Half life in Wistar rat at 0.1 mg/kg, po; type: ADME, organism-based; set-up: dose 0.1 mg/kg, route oral; details: in vivo
Method in brief: (§5)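 Male Wistar rats (200 ± 20 g), single oral dose; killed by decapitation at […], at least three rats per time point, each measured in triplicate. Plasma deproteinized with acetonitrile, centrifuged, organic phase analyzed by C18 HPLC at 313 nm with tolmetine internal standard. Calibration 0.1-100 µg/mL in drug-free matrix. Parameters taken from semilog concentration-time plots.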

[11] = Tmax in Wistar rat at 0.1 mg/kg, po; type: ADME, organism-based; set-up: dose 0.1 mg/kg, route oral; details: in vivo; method in brief: as §5
[12] = Cmax in Wistar rat at 0.1 mg/kg, po; type: ADME, organism-based; set-up: dose 0.1 mg/kg, route oral; details: in vivo; method in brief: as §5
[13] = AUC (0 to 6 hrs) in Wistar rat at 0.1 mg/kg, po; type: ADME, organism-based; set-up: time < 6 hr, dose 0.1 mg/kg, route oral; details: plasma; method in brief: as §5
Rattus norvegicus [14] = test: AUMC (0 to 6 hrs) in Wistar rat at 0.1 mg/kg, po; type: ADME, organism-based; set-up: dose 0.1 mg/kg, route oral; details: in vivo; method in brief: as §5
[15] = Mean residence time in Wistar rat assessed as time required for 63.2% of administered dose to be eliminated at 0.1 mg/kg, po; type: ADME, organism-based; set-up: dose 0.1 mg/kg, route oral; details: in vivo; method in brief: as §5
[16] = Systemic clearance in Wistar rat at 0.1 mg/kg, po; type: ADME, organism-based; set-up: dose 0.1 mg/kg, route oral; details: in vivo; method in brief: as §5
[17] = Elimination half life in Wistar rat at 0.1 mg/kg, po; type: ADME, organism-based; set-up: dose 0.1 mg/kg, route oral; details: in vivo, read-out: beta t1/2 (converted); method in brief: as §5
Mus musculus [18] = test: Analgesic activity against acetic acid-induced writhing in Swiss mouse at 0.163 mg/kg, po administered 1 hr before acetic acid challenge measured after 5 mins for 20 mins; type: functional, organism-based; set-up: dose 0.163 mg/kg; method in brief: as §2
Mus musculus [19] = test: Gastrointestinal toxicity in fasted Swiss mouse assessed ulcer index at 0.163 mg/kg, po after 4 hrs; type: organism-based; set-up: dose 0.163 mg/kg, route oral; details: in vivo; method in brief: as §4
Rattus norvegicus [20] = test: Half life in Wistar rat assessed as ketorolac release at 0.163 mg/kg, po; type: ADME, organism-based; set-up: dose 0.163 mg/kg, route oral; details: in vivo; method in brief: as §5
Rattus norvegicus [21] = test: Tmax in Wistar rat assessed as ketorolac release at 0.163 mg/kg, po; type: ADME, organism-based; set-up: dose 0.163 mg/kg, route oral; details: in vivo; method in brief: as §5
Rattus norvegicus [22] = test: Cmax in Wistar rat assessed as ketorolac release at 0.163 mg/kg, po; type: ADME, organism-based; set-up: dose 0.163 mg/kg, route oral; details: in vivo; method in brief: as §5
Rattus norvegicus [23] = test: AUC (0 to 6 hrs) in Wistar rat assessed as ketorolac release at 0.163 mg/kg, po; type: ADME, organism-based, Plasma; set-up: time < 6 hr, dose 0.163 mg/kg, route oral; details: in vivo; method in brief: as §5
Rattus norvegicus [24] = test: AUMC (0 to 6 hrs) in Wistar rat assessed as ketorolac release at 0.163 mg/kg, po; type: ADME, organism-based; set-up: dose 0.163 mg/kg, route oral; details: in vivo; method in brief: as §5
Rattus norvegicus [25] = test: Mean residence time in Wistar rat assessed as time required for 63.2% of administered dose to be eliminated as ketorolac at 0.163 mg/kg, po; type: ADME, organism-based; set-up: dose 0.163 mg/kg, route oral; details: in vivo; method in brief: as §5
Rattus norvegicus [26] = test: Systemic clearance in Wistar rat assessed as ketorolac release at 0.163 mg/kg, po; type: ADME, organism-based; set-up: dose 0.163 mg/kg, route oral; details: in vivo; method in brief: as §5
Rattus norvegicus [27] = test: Elimination half life in Wistar rat assessed as ketorolac release at 0.163 mg/kg, po; type: ADME, organism-based; set-up: dose 0.163 mg/kg, route oral; details: in vivo; method in brief: as §5

half-life [1]: > 4 h | half-life [2]: > 4 h | half-life [3]: > 4 h | half-life [4]: > 4 h | half-life [10]: 1.65 h | Tmax [11]: 1 h | Cmax [12]: 400 ng/mL | AUC(0-t) at 6 h [13]: 855 ng·h/mL | AUMC (Rattus norvegicus [14]): 3300 ng·h/mL | MRT [15]: 3.1 h | CL/F [16]: 1.57 mL/min | half-life [17]: 1.99 h
Compound: O=C(c1ccccc1)c1ccc2n1CCC2C(=O)O (stereo not drawn) [KETOROLAC]
Activity (Mus musculus [5]): Dose-dependent effect | Activity (Mus musculus [6]): Dose-dependent effect | Activity (Mus musculus [7]): inactive | Activity (Mus musculus [8]): Active | UI (Mus musculus [9]): 10

half-life [1]: 2.1 h | half-life [2]: > 4 h | half-life [3]: > 4 h | half-life [4]: 1.5 h | t1/2 (Rattus norvegicus [20]): 5.23 h | Tmax (Rattus norvegicus [21]): 1 h | Cmax (Rattus norvegicus [22]): 240 ng/mL | AUC (Rattus norvegicus [23]): 935 ng·h/mL | AUMC (Rattus norvegicus [24]): 5600 ng·h/mL | MRT (Rattus norvegicus [25]): 4.5 h | CL (Rattus norvegicus [26]): 80.36 mL/h | beta t1/2 (Rattus norvegicus [27]): 2.4 h
Compound: O=C(c1ccccc1)c1ccc2n1CC[C@@H]2C(=O)OC[C@H]1OC(O)[C@H](O)[C@@H](O)[C@H]1O (stereo partly drawn)
Activity (Mus musculus [5]): Dose-dependent effect | Activity (Mus musculus [18]): Active | Activity (Mus musculus [6]): Dose-dependent effect | UI (Mus musculus [19]): 1
